Activity calls are given as the source filed them. No cut-off for these calls is given here.

Test [1] deals with Alpha amylase (Homo sapiens) (UniProt P0DUB6). Kind of test: Inhibition of alpha-amylase (unknown origin) assessed as reduction in conversion of starch to glucose at 0.87 mM incubated for 1 hr relative to control. In short, it runs like this:
(§1)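 α-Amylase inhibition was measured by a published protocol with minor modifications. Test compounds were added at 10 and 20 µL, stated as equivalent to 0.43 and 0.86 mM. Acarbose was used at 0.067 and 0.13 mM. Runs were in triplicate with three biological replications and averaged, reported as mean ± SD with one-way ANOVA.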

In a further test the test system is Saccharomyces cerevisiae. Kind of test: Inhibition of Saccharomyces cerevisiae alpha-glucosidase at 1.3 mM pre-incubated for 15 mins before p-nitrophenyl alpha-D-glucopyranoside substrate addition and measured after 30 mins. In short, it runs like this:
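The enzyme was Saccharomyces cerevisiae α-glucosidase, assayed by a published protocol with slight modifications. Each compound was tested at two levels, 10 and 20 µL. Acarbose served as positive control. Runs were in triplicate with three biological replications, reported as mean ± SD and analysed by one-way ANOVA.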

Test [2] concerns RAW264.7. Kind of test: Anti-inflammatory activity in mouse RAW264.7 cells assessed as reduction in IL-1beta mRNA expression at 25 uM pre-incubated for 1 hr before […] for 18 hrs by qRT-PCR analysis. It is filed as functional, cell-based. The essentials:
(§2)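 RAW 264.7 murine macrophages grown in RPMI 1640 with 10% FBS, penicillin/streptomycin, 37 °C, 5% CO2. Seeded at 5.0 × 10^5 cells/well and held 24 h, then given 25 μM compound for 1 h before LPS (1 µg/mL) for a further 18 h. Total RNA was extracted, 500 ng was reverse-transcribed to cDNA, and target mRNA was quantified by qRT-PCR.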

Test [3] relates to RAW264.7. Kind of test: Anti-inflammatory activity in mouse RAW264.7 cells assessed as reduction in Cox2 mRNA expression at 25 uM pre-incubated for 1 hr before […] for 18 hrs by qRT-PCR analysis. It is filed as functional, cell-based. The essentials:
as §2
(In general: Real-time PCR tracks product formation cycle by cycle.)

The subject of test [4] is RAW264.7. Kind of test: Anti-inflammatory activity in mouse RAW264.7 cells assessed as reduction in iNOS mRNA expression at 25 uM pre-incubated for 1 hr before […] for 18 hrs by qRT-PCR analysis. It is filed as functional, cell-based. The essentials: as §2
In test [5] the test system is RAW264.7. Description: Anti-inflammatory activity in mouse RAW264.7 cells assessed as reduction in NFkappaB mRNA expression at 25 uM pre-incubated for 1 hr before […] for 18 hrs by qRT-PCR analysis. It is filed as functional, cell-based. In short, it runs like this:
as §2

Test [6] concerns RAW264.7. Kind of test: Anti-inflammatory activity in mouse RAW264.7 cells assessed as reduction in IL6 mRNA expression at 25 uM pre-incubated for 1 hr before […] for 18 hrs by qRT-PCR analysis. It is filed as functional, cell-based. The essentials: as §2
The subject of test [7] is RAW264.7. Kind of test: Anti-inflammatory activity in mouse RAW264.7 cells assessed as reduction in TNFalpha mRNA expression at 25 uM pre-incubated for 1 hr before […] for 18 hrs by qRT-PCR analysis. It is filed as functional, cell-based. In short, it runs like this:
as §2

The target in test [8] is Alpha amylase (Homo sapiens) (UniProt P0DUB6). Kind of test: Inhibition of alpha-amylase (unknown origin) assessed as reduction in conversion of starch to glucose at 0.13 mM incubated for 1 hr relative to control. The essentials:
as §1

Chain of Alpha amylase (Homo sapiens) (P0DUB6 whole entry, looked up): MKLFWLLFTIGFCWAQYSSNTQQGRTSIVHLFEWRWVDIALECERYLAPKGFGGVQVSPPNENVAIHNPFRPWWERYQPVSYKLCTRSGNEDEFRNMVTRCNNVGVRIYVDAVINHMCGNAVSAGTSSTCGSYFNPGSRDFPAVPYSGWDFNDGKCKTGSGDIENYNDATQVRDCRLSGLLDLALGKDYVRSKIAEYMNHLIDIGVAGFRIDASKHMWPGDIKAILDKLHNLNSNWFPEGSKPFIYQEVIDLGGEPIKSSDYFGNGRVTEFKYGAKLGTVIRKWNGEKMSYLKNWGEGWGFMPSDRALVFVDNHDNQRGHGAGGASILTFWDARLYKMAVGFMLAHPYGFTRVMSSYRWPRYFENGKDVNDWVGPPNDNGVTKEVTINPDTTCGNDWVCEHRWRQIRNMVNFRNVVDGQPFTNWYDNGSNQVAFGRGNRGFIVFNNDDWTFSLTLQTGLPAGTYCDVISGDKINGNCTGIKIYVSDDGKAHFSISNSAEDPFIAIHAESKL

With `O=C(O)c1cc(O[C@@H]2OC[C@@H](O)[C@H](O)[C@H]2O)ccc1O`, the figures for the inhibition (in test [1]; with Saccharomyces cerevisiae) were 60.7% and 56.4%, respectively. In addition, the inhibition result in the test on RAW264.7 [2], with RAW264.7 [3], with RAW264.7 [4], in the test on RAW264.7 [5] and with RAW264.7 [6] was “Active” in each case.
`COC(C)(C)/C=C/C[C@@H](C)[C@H]1CC[C@@]2(C)[C@@H]3[C@@H](O[C@@H]4O[C@H](CO)[C@@H](O)[C@H](O)[C@H]4O)C=C4[C@@H](CC[C@H](O)C4(C)C)[C@]3(C=O)CC[C@]12C`: the figures for the inhibition (in test [1]; in the test with Saccharomyces cerevisiae) were 69% and 47.5%, respectively. The inhibition result in the test on RAW264.7 [2], in the test with RAW264.7 [3], with RAW264.7 [4] and in the test with RAW264.7 [5] was “Active” throughout. Besides, the inhibition entry in the test with RAW264.7 [6] is “inactive”.
For `C[C@H](CC(O)C(O)C(C)(C)O)[C@H]1CC[C@@]2(C)[C@@H]3C=C[C@@]45OC[C@]3(CC[C@]12C)[C@@H]4CC[C@H](O[C@@H]1O[C@H](CO)[C@@H](O)[C@@H](O)[C@H]1O)C5(C)C` (some centres not stated), the inhibition came to 66.4% in [1] and 49.4% with Saccharomyces cerevisiae. The inhibition entry with RAW264.7 [2], with RAW264.7 [3], in the test on RAW264.7 [4], in the test on RAW264.7 [5] and in the test with RAW264.7 [6] was “Active” each time.
As to `COC(C)(C)/C=C/C[C@@H](C)[C@H]1CC[C@@]2(C)[C@@H]3C=C[C@@]45OC[C@]3(CC[C@]12C)[C@@H]4CC[C@H](O[C@@H]1O[C@H](CO)[C@@H](O)[C@@H](O)[C@H]1O)C5(C)C`, the inhibition in [1] came out at 70.5%; in the test on Saccharomyces cerevisiae it was 48.5%. Moreover, the inhibition result with RAW264.7 [2], in the test on RAW264.7 [4], in the test on RAW264.7 [5] and in the test with RAW264.7 [7] was “Active” each time.
Consider `C[C@H](C/C=C/C(C)(C)O)[C@H]1CC[C@@]2(C)[C@@H]3C=C[C@@]45OC[C@]3(CC[C@]12C)[C@@H]4CC[C@H](O[C@@H]1O[C@H](CO)[C@@H](O)[C@@H](O)[C@H]1O)C5(C)C` [MOMORDICOSIDE F2], for which the figures for the inhibition (in [1]; in the test on Saccharomyces cerevisiae) were 63.7% and 42.4%, respectively. Besides, the inhibition entry with RAW264.7 [2], in the test with RAW264.7 [4] and with RAW264.7 [5] was “Active” each time.
Turning to `COC(C)(C)/C=C/C[C@@H](C)[C@H]1CC[C@@]2(C)[C@@H]3C=C[C@@]45OC[C@]3(CC[C@]12C)[C@@H]4CC[C@H](O[C@@H]1O[C@H](CO)[C@@H](O)[C@H](O)[C@H]1O)C5(C)C` [MOMORDICOSIDE F1], the inhibition in test [1] worked out at 63.5%; in the test with Saccharomyces cerevisiae, 35.9%. The inhibition result in the test on RAW264.7 [2], with RAW264.7 [3], in the test with RAW264.7 [4], in the test with RAW264.7 [5] and in the test with RAW264.7 [7] was “Active” in each case.
As to `C[C@H](C/C=C/C(C)(C)O)[C@H]1CC[C@@]2(C)[C@@H]3C=C[C@@]45OC[C@]3(CC[C@]12C)[C@@H]4CC[C@H](O[C@@H]1O[C@H](CO)[C@@H](O)[C@H](O)[C@H]1O)C5(C)C` [MOMORDICOSIDE I], the inhibition in [1] stood at 64.2%; in the test on Saccharomyces cerevisiae it was 35.1%. In addition, the inhibition result with RAW264.7 [2], with RAW264.7 [3], with RAW264.7 [4], in the test on RAW264.7 [5] and with RAW264.7 [6] was “Active” each time.
Turning to `C[C@H]1O[C@H](O[C@H]2[C@H](O)[C@@H](O)[C@@H](O[C@H]3[C@H](O)[C@@H](O)C(O)O[C@@H]3CO)O[C@@H]2CO)[C@H](O)[C@@H](O)[C@@H]1N[C@H]1C=C(CO)[C@@H](O)[C@H](O)[C@H]1O` (some centres not stated), in test [8], the inhibition stood at 88%.

For orientation: inhibition means the change of the read-out against control, counted positive when it falls.

The record behind these values is ChEMBL document CHEMBL4402512, “In vitro and in silico elucidation of antidiabetic and anti-inflammatory activities of bioactive compounds from Momordica charantia L” (Bioorg Med Chem, 2019).
